SENP8 block-1 = SENP8 (human) protease inhibition; hit rate 0.64% among 360,000; inhibition, % at 20 µM; Q96LD8; recombinant SENP8, Nedd8 substrate fluorescence; AID 602440; in the data active means inhibition mostly above about 40%, no sharp cut-off; inactive means mostly below about 27%
SENP6 inh = blocks the human protease SENP6; inhibition, % at 10 µM; Q9GZR1; hit rate 1.8% among 330,000; AID 2599; Recombinant SENP6 catalytic domain, aminoluciferin luminescence;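 active means inhibition above about 50% at the single tested dose, limit read from the data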;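 further: plate controls were DMSO wells with enzyme for no effect and DMSO wells lacking enzyme for full effect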
SENP8 block-2 = inhibitors of human SENP8 protease. Q96LD8. inhibition, % at 10 µM. hit rate 1.2% among 330,000. purified SENP8, Z-RLRGG-aminoluciferin cleavage, luminescence; in the data active means inhibition above about 50%
UBC13 inh = inhibitors of human UBC13 polyubiquitin chain formation; P61088; TR-FRET; AID 485273; hit rate 0.47% among 330,000; inhibition, % at 20 µM; in the data active means inhibition above about 45%, passing the limit was not always enough
Apaf-1 inh = blocks human Apaf-1 apoptosome activity | O14727 | reconstituted apoptosome caspase-3 activity, DEVD-Rh110 fluorescence | inhibition, % at 20 µM | hit rate 0.71% among 330,000 | AID 489030; active means inhibition of at least 40% at 20 µM;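 further: plate controls were DMSO wells for no effect and DEVD-CHO caspase inhibitor wells for full effect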
Target sequence (O14727 whole entry, looked up): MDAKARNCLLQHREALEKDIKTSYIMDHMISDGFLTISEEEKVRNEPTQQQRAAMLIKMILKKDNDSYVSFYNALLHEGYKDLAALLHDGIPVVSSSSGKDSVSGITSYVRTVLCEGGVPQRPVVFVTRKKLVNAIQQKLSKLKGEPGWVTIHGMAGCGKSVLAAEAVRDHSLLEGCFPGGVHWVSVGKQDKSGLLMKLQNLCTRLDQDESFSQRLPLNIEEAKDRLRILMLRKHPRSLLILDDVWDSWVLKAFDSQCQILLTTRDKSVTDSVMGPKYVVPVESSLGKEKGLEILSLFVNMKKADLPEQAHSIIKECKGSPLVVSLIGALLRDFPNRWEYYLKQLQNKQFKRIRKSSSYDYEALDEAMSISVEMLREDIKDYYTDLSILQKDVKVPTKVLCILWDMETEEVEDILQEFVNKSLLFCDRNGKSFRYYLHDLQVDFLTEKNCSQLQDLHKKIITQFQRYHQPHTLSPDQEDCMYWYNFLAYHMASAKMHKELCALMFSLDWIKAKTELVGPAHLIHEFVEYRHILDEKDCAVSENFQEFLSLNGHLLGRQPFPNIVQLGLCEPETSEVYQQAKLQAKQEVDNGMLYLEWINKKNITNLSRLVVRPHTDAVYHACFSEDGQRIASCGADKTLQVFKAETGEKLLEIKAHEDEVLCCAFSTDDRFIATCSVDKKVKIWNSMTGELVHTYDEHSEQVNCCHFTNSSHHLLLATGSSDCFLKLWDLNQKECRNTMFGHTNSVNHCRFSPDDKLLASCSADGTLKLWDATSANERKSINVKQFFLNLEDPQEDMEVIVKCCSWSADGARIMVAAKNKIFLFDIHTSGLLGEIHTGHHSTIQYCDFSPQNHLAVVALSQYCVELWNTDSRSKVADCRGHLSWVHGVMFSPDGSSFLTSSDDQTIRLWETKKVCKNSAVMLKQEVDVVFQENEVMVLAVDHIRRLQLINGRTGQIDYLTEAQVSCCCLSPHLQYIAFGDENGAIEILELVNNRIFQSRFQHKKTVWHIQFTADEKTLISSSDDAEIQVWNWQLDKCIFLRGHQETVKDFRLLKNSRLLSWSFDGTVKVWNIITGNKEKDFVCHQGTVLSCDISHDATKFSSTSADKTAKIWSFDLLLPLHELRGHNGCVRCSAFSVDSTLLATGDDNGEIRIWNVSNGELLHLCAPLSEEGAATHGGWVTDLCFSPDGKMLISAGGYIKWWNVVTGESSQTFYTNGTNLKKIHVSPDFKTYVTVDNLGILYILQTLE
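Material: cell-free apoptosome with Apaf-1, procaspase-3 and caspase-9; Buffer or medium: Hepes pH 7.5 with detergent and BSA; Reagent: cytochrome c trigger plus (Z-DEVD)2-Rh110 caspase-3 substrate; Times: compound with Apaf-1, dATP, procaspase-3 30 min, then 50 min reaction, room temperature; Technique: Rh110 fluorescence intensity.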
SENP7 block = inhibitors of human SENP7 protease; hit rate 1.5% among 330,000; inhibition, % at 5 µM; recombinant SENP7, Z-RLRGG-aminoluciferin luminescence, 40 min; AID 434973; Q9BQF6;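 active means inhibition above about 50% at the single test dose, limit read from the data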;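 further: plate controls were DMSO with enzyme for no effect and no enzyme buffer wells for full effect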
SENP8 confirm = human SENP8 inhibition, confirmed; shares compounds with SENP7 block; inhibition, % at 12.5 µM; hit rate 40% among 6,200; Recombinant SENP8, Z-RLRGG-aminoluciferin luminescence, 60 min;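 active means mean inhibition across replicates above about 50%, limit read from the data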
SENP6 confirm = human SENP6 inhibition, confirmed. shares compounds with SENP7 block. recombinant SENP6, Z-RLRGG-aminoluciferin luminescence. inhibition, % at 12.5 µM. hit rate 58% among 6,200
SENP7 conf = confirmation of human SENP7 protease inhibitors; shares compounds with SENP7 block; recombinant SENP7, Z-RLRGG-aminoluciferin luminescence, 40 min; inhibition, % at 12.5 µM; hit rate 69% among 6,200
Casp3 SENP sel = selectivity test for SENP inhibitors: human caspase-3 inhibition | AID 488918 | shares compounds with SENP7 block | hit rate 60% among 6,200 | purified caspase-3, Z-DEVD-aminoluciferin luminescence, 60 min | inhibition, % at 12.5 µM;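 active means mean inhibition above about 50%, limit read from the data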;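 further: plate controls were enzyme with DMSO for no effect and wells without caspase-3 for full effect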
Luc interf = interferes with luciferase luminescence in SENP counter-screen. hit rate 39% among 6,200. inhibition, % at 12.5 µM. shares compounds with SENP7 block. Pre-incubated SENP8/Z-RLRGG-aminoluciferin, luciferase luminescence interference;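 active means mean inhibition above about 50% when retested at one dose, limit read from the data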;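 further: plate controls were DMSO wells with completed reaction for no effect and substrate without enzyme for full effect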
The depositor's hits bear a star; / = not tested or not shown. Compounds with a hit are over-represented: about 3% of the library has one in this group of screens.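 How the source made its calls, unless noted: active means mean inhibition above about 50% in the one-dose retest (limit read from the data); inactive means the rest.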

SMILES	SENP8 block-1	SENP6 inh	SENP8 block-2	UBC13 inh	Apaf-1 inh	SENP7 block	SENP8 confirm	SENP6 confirm	SENP7 conf	Casp3 SENP sel	Luc interf
Fc1cccc2sc(Nc3nnc(-c4ccccc4)o3)nc12	-314.6	85.1*	63.0*	-5.8	8.6	45.4	8.1	7.4	1.4	60.3*	2.7
O=C(O)c1cccnc1Cl	10.1	7.7	-10.6	-9.0	-7.8	-0.2	/	/	/	/	/
Nc1ncccc1OCc1ccc(Cl)c(Cl)c1	30.8	75.0*	69.6*	5.8	-3.4	81.1*	79.4*	78.9*	93.6*	74.7*	80.7*
O=C(O)c1ccc(SCc2ccccc2)nc1	9.0	76.2*	55.8*	1.0	16.3	-1.0	7.1	72.2*	91.7*	90.8*	79.6*
COc1cccc(NC(=O)c2ccc3c(c2)OCCO3)c1	10.6	93.9*	94.2*	2.2	3.4	97.3*	97.0*	97.7*	101.8*	97.3*	95.9*
COc1cccc(C(=O)C(=O)N2CCN(C(=O)OCc3ccccc3)CC2)c1	23.5	/	/	/	/	/	/	/	/	/	/
Nc1nnnn1/N=C/c1cccc(O)c1	14.8	6.8	-12.8	5.1	-3.7	-3.3	/	/	/	/	/
OCCNc1ncnc2c1c(-c1ccccc1)c(-c1ccccc1)n2Cc1ccco1	-457.4	-13.9	-2.4	16.3	2.1	0.1	/	/	/	/	/
Cc1cccc(NC(=O)c2ccc3c(Cl)c4c(nc3c2)CCCC4)n1	-2.9	44.0	9.2	1.6	15.0	87.0*	-1.9	8.2	9.9	21.2	-3.8
CC(=O)c1ccc(N=Nc2ccc(N(C)C)cc2)cc1	37.1	54.4*	74.8*	-108.5	9.1	92.8*	16.1	24.7	16.1	52.8*	13.2
COc1ccc(-c2nc3ccc([N+](=O)[O-])cc3o2)cc1	2.5	24.2	9.7	-3.5	-11.7	69.0*	-3.8	3.4	7.8	12.7	0.6
C[C@H](CO)N1C[C@H](C)[C@@H](CN(C)C(=O)c2ccccc2)OCc2cnnn2CCCC1=O	9.2	/	/	/	/	/	/	/	/	/	/
Cc1cc(C(=O)Nc2nc3c(s2)CCCC3)no1	9.8	62.9*	18.6	-2.9	-9.3	56.3*	45.5	41.8	79.6*	75.3*	54.5*
O=C(NC1CC1)c1ccc(-c2nc3ccccc3s2)s1	-222.3	90.9*	88.4*	2.9	3.5	97.9*	81.2*	94.9*	101.6*	96.0*	37.1
CC(=O)c1cccc(NC(=O)Nc2ccc3c(c2)CCC3)c1	1.2	-18.6	-11.8	6.8	13.1	-2.2	/	/	/	/	/
Cc1ccccc1-c1nnc(-c2ccc(Cl)cc2)o1	16.7	10.2	57.6*	-3.7	16.3	75.2*	19.8	16.7	22.6	13.4	-3.1
CN(Cc1ccccc1)Cc1cc(=O)oc2ccc3ccccc3c12	-23.9	/	/	/	/	/	/	/	/	/	/
Cc1cc(C)cc(CC(=O)N2CCC2(C)C(=O)NS(=O)(=O)Cc2ccccc2)c1 (stereo not given)	20.4	/	/	/	/	/	/	/	/	/	/
COc1ccccc1CCNC(=O)c1c(N)[nH]c(C(=O)c2ccccc2)c1-c1ccc(Br)cc1	7.9	/	/	/	/	/	/	/	/	/	/
COc1ccc(Nc2nc(C)cc(C)n2)cc1Cl	20.4	69.8*	39.1	6.2	-1.8	66.6*	61.5*	58.6*	86.0*	67.8*	65.3*
Cc1ccc(S(=O)(=O)N2[C@H](CC(=O)c3ccc(F)cc3)OC[C@@H]2C)cc1	9.4	/	/	/	/	/	/	/	/	/	/
CCOc1ccc(CCN2C(=S)N([C@@H](Cc3ccc(O)cc3)CN3CCC[C@@H]3CN3C(=S)NC[C@@H]3CC(C)C)C[C@@H]2Cc2ccc(O)cc2)cc1	6.8	/	/	/	/	/	/	/	/	/	/
COc1ccc(NC(=O)c2sc(SC)nc2N)cc1	13.9	35.4	22.6	2.4	-24.6	51.5*	45.2	40.4	74.4*	63.7*	52.0*
O=C1NC[C@@H](CCCCN2C[C@H](Cc3ccc(O)cc3)N(CCc3ccc(O)cc3)C(=O)C2=O)N(Cc2ccccc2)C1=O	15.8	/	/	/	/	/	/	/	/	/	/
Oc1cc2ccccc2cc1-c1n[nH]c(=S)o1	-274.6	91.3*	94.4*	1.3	1.2	75.0*	97.8*	98.5*	101.2*	96.3*	96.4*
SMILES	SENP8 block-1	SENP6 inh	SENP8 block-2	UBC13 inh	Apaf-1 inh	SENP7 block	SENP8 confirm	SENP6 confirm	SENP7 conf	Casp3 SENP sel	Luc interf
CCc1nc2c(OCCC3CCCCC3)cccn2c1N(C=O)Cc1ccc(OC)cc1	9.8	/	/	/	/	/	/	/	/	/	/
Cc1cccc(-n2ncc3c(N(C)C4CCCCC4)ncnc32)c1	-3.4	66.7*	67.9*	11.5	19.9	60.2*	-12.1	-6.9	-4.0	1.2	18.9
O=C1/C(=C/c2ccco2)CCc2ccccc21	-50.0	87.4*	74.7*	-15.1	-11.7	-1.2	96.8*	99.3*	102.4*	96.4*	93.8*
CC1=C(C(=O)N2CCCCCC2)CC(CC(=O)NCCN2CCOCC2)C(=O)N1CCCN1CCCC1=O (stereo not given)	-1.1	/	/	/	/	/	/	/	/	/	/
OC(c1ccc(F)cc1)c1nc(-c2cccs2)cs1 (stereo not given)	11.4	/	/	/	/	/	/	/	/	/	/
Cc1ccc(NC(=O)C2COc3ccccc3O2)cc1 (stereo not given)	17.9	0.1	0.3	-6.4	-2.0	-22.0	/	/	/	/	/
Cc1cccc(C(=O)O/N=C2\CCCc3ccccc32)c1	4.3	91.6*	64.7*	-9.1	22.4	90.1*	42.9	88.3*	97.8*	77.8*	63.5*
COc1ccc(C=C2SC(=S)N(CCCC(=O)Nc3ccc(C(=O)O)c(O)c3)C2=O)cc1OC	16.8	/	/	/	/	/	/	/	/	/	/
COc1cccc2c1C(=N)c1c(O)c3c(c(O)c1C2=O)CC(O)(C(C)=O)CC3OC1CC(N)C(O)C(C)O1 (stereo not given)	37.6	/	/	/	/	/	/	/	/	/	/
O/C(=C\c1nc2ccccc2[nH]1)c1cccs1	-99.0	60.8*	33.5	-23.0	20.7	20.4	40.4	74.1*	66.0*	38.5	45.9
COc1ccc(Nc2nc3ccccc3n2C)cc1	12.2	55.5*	32.7	-2.4	-6.2	34.8	20.6	22.4	69.0*	71.5*	48.9
COc1ccc2c(c1)CCc1c(C(=O)NC3CCCCC3)noc1-2	16.2	33.2	0.1	11.1	-4.1	86.2*	-24.1	-11.3	-0.2	3.6	-3.0
COCCNc1ncnc2c1cnn2Cc1ccccc1Cl	13.8	2.0	5.2	2.6	-5.3	1.5	/	/	/	/	/
CN(C)CCCN1c2ccccc2Sc2ccc3ccccc3c21	-242.8	/	/	/	/	/	/	/	/	/	/
O=C(O)Cc1cn(Cc2ccc(F)cc2)c2ccccc12	0.6	0.0	1.9	9.2	-9.4	3.6	/	/	/	/	/
